From ChEMBL document CHEMBL3425497, “Discovery of (R)-1-(3-((2-chloro-4-(((2-hydroxy-2-(8-hydroxy-2-oxo-1,2-dihydroquinolin-5-yl)ethyl)amino)methyl)-5-methoxyphenyl)amino)-3-oxopropyl)piperidin-4-yl [1,1'-biphenyl]-2-ylcarbamate (TD-5959, GSK961081, batefenterol): first-in-class dual pharmacology multivalent muscarinic antagonist and …” (J Med Chem, 2015)
pEC50, pKi: −log10 of the molar value. Calls of active or inactive are those of the source. The rule behind the calls is not given here.

Legend:
[1] = target: Beta-2 adrenergic receptor (Homo sapiens, UniProt P07550); assay: Agonist activity at human beta2 adrenergic receptor expressed in HEK293 cells assessed as cAMP accumulation using [125I]cAMP by scintillation counting; format: functional, cell-based
Cavia porcellus [2] = assay: Bronchoprotection in male Duncan Hartley guinea pig bronchoconstriction einthoven model assessed as inhibition of methacholine-induced bronchoconstriction at 100 microg/ml, inhalation after 1.5 hrs by in vivo muscarinic acetylcholine receptor antagonist activity assay; format: functional; parameters: scale not given: the % may be the effect or the level left
[3] = target: T1, Muscarinic acetylcholine receptor M3 (Homo sapiens, UniProt P20309); assay: Displacement of [3H]NMS from human muscarinic M3 receptor expressing CHO-K1 cells incubated for 60 mins or 6 hrs by liquid scintillation counting; format: cell-based
Target sequence in this assay (P20309 whole entry): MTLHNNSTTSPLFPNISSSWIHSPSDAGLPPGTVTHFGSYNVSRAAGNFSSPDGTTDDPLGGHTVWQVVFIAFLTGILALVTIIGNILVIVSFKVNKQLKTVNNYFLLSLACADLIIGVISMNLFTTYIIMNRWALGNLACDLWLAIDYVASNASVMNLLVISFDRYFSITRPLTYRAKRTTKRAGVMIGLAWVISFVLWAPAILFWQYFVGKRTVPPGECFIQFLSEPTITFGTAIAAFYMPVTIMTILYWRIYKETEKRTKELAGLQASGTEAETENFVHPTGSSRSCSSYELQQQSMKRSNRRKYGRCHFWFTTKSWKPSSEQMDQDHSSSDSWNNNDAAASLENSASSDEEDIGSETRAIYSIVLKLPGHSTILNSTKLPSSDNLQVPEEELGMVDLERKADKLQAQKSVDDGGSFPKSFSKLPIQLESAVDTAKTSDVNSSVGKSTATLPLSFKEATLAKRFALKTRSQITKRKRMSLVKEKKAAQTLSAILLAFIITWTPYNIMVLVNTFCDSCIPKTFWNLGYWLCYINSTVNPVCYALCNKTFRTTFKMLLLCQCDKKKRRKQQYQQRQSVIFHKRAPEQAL

Cavia porcellus [4] = assay: Bronchoprotection in male Duncan Hartley guinea pig bronchoconstriction einthoven model assessed as inhibition of methacholine-induced bronchoconstriction at 100 microg/ml, inhalation after 24 hrs by in vivo beta2 adrenergic receptor agonist activity assay; format: functional; parameters: scale not given: the % may be the effect or the level left
How it was run: (§1)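 Einthoven bronchoprotection in guinea pigs, read as % bronchoprotection 24 h after inhaled dosing. The TFA salt was used in the initial experiments. For one compound, the edisylate salt was compared with the TFA form. Group sizes were n = 3–8.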

Cavia porcellus [5] = assay: Bronchoprotection in male Duncan Hartley guinea pig bronchoconstriction einthoven model assessed as inhibition of methacholine-induced bronchoconstriction at 100 microg/ml, inhalation after 1.5 hrs by in vivo beta2 adrenergic receptor agonist activity assay; format: functional; parameters: scale not given: the % may be the effect or the level left
Cavia porcellus [6] = assay: Bronchoprotection in male Duncan Hartley guinea pig bronchoconstriction einthoven model assessed as inhibition of methacholine-induced bronchoconstriction at 100 microg/ml, inhalation after 24 hrs by in vivo muscarinic acetylcholine receptor antagonist activity assay; format: functional; parameters: scale not given: the % may be the effect or the level left; how it was run: as §1
Cavia porcellus [7] = species: Cavia porcellus; assay: Antisialagogue activity in guinea pig assessed as inhibition of pilocarpine-induced sialagogue response at 100 ug/ml, inhalation after 1.5 hrs; format: functional
How it was run: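 Guinea pigs were pretreated with test compound by inhalation. At 1.5 h post-dose they were challenged with pilocarpine. The sialagogue (salivation) response was recorded as % inhibition.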

Cavia porcellus [8] = assay: Bronchoprotection in male Duncan Hartley guinea pig bronchoconstriction einthoven model assessed as inhibition of methacholine-induced bronchoconstriction at 100 microg/ml, inhalation after 24 hrs by in vivo muscarinic antagonist and beta2 agonist activity assay; format: functional; how it was run: as §1
Cavia porcellus [9] = assay: Bronchoprotection in male Duncan Hartley guinea pig bronchoconstriction einthoven model assessed as inhibition of methacholine-induced bronchoconstriction at 100 microg/ml, inhalation after 1.5 hrs by in vivo muscarinic antagonist and beta2 agonist activity assay; format: functional
Cavia porcellus [10] = species: Cavia porcellus; assay: Antisialagogue activity in guinea pig assessed as inhibition of pilocarpine-induced sialagogue response at 10 ug/ml, inhalation after 1.5 hrs; format: functional
Cavia porcellus [11] = assay: Bronchoprotection in male Duncan Hartley guinea pig bronchoconstriction einthoven model assessed as inhibition of methacholine-induced bronchoconstriction at 10 microg/ml, inhalation after 1.5 hrs by in vivo beta2 adrenergic receptor agonist activity assay; format: functional, organism-based
How it was run: (§2)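 Guinea pig Einthoven bronchoprotection model after test compound dosing (TFA salt in initial experiments). % bronchoprotection was scored separately as MA, BA and combined MABA activity, at 1.5 h or 24 h postdose; n = 3–8 animals per group.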

Cavia porcellus [12] = assay: Bronchoprotection in male Duncan Hartley guinea pig bronchoconstriction einthoven model assessed as inhibition of methacholine-induced bronchoconstriction at 10 microg/ml, inhalation after 24 hrs by in vivo beta2 adrenergic receptor agonist activity assay; format: functional, organism-based; how it was run: as §2
Cavia porcellus [13] = assay: Bronchoprotection in male Duncan Hartley guinea pig bronchoconstriction einthoven model assessed as inhibition of methacholine-induced bronchoconstriction at 10 microg/ml, inhalation after 24 hrs by in vivo muscarinic antagonist and beta2 agonist activity assay; format: functional, organism-based; how it was run: as §2
Cavia porcellus [14] = assay: Bronchoprotection in male Duncan Hartley guinea pig bronchoconstriction einthoven model assessed as inhibition of methacholine-induced bronchoconstriction at 10 microg/ml, inhalation after 24 hrs by in vivo muscarinic acetylcholine receptor antagonist activity assay; format: functional; parameters: scale not given: the % may be the effect or the level left; how it was run: as §2
Cavia porcellus [15] = assay: Bronchoprotection in male Duncan Hartley guinea pig bronchoconstriction einthoven model assessed as inhibition of methacholine-induced bronchoconstriction at 10 microg/ml, inhalation after 1.5 hrs by in vivo muscarinic antagonist and beta2 agonist activity assay; format: functional, organism-based; how it was run: as §2
Cavia porcellus [16] = assay: Bronchoprotection in male Duncan Hartley guinea pig bronchoconstriction einthoven model assessed as inhibition of methacholine-induced bronchoconstriction at 10 microg/ml, inhalation after 1.5 hrs by in vivo muscarinic acetylcholine receptor antagonist activity assay; format: functional; parameters: scale not given: the % may be the effect or the level left; how it was run: as §2
CYP1A2 = target: T2, CYP1A2 (Homo sapiens, UniProt P05177); assay: Inhibition of CYP1A2 (unknown origin) at 600 nM; format: ADME
T2 sequence (P05177 whole entry): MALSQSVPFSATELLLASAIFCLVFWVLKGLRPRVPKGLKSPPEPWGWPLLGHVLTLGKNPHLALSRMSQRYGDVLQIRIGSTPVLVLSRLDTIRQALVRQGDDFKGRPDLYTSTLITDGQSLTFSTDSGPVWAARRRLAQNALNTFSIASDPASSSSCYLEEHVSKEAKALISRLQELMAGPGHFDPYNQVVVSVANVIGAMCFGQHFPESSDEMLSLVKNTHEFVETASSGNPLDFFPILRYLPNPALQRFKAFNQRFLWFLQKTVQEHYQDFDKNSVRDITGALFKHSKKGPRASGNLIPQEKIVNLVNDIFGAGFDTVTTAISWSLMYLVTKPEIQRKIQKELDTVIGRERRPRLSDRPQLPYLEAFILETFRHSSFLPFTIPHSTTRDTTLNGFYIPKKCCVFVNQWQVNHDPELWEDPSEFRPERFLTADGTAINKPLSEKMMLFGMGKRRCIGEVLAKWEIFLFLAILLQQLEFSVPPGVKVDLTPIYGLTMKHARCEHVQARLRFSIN

Cavia porcellus [17] = species: Cavia porcellus; assay: Combined muscarinic antagonist and beta2 agonist activity in guinea pig isolated trachea assessed as smooth muscle relaxation
[18] = Clearance in male Sprague-Dawley rat at 0.25 mg/kg, iv; format: ADME, organism-based; parameters: dose 0.25 mg/kg, route intravenous; conditions: in vivo
[19] = target: T1, Muscarinic acetylcholine receptor M3; assay: Binding affinity to human muscarinic M3 receptor assessed as dissociation half life
How it was run: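 Kinetic radioligand dissociation study at the human M3 receptor, reported as dissociation half-life in minutes.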
Target sequence in this assay (P20309 whole entry, looked up): as the sequence (P20309 whole entry) above

[20] = Half life in male Sprague-Dawley rat at 0.25 mg/kg, iv; format: ADME, organism-based; parameters: dose 0.25 mg/kg, route intravenous; conditions: in vivo
Cavia porcellus [21] = species: Cavia porcellus; assay: Agonist activity at beta2 adrenergic receptor in guinea pig isolated trachea assessed as smooth muscle relaxation
CYP2D6 = CYP2D6 (Homo sapiens, UniProt P10635); assay: Inhibition of CYP2D6 (unknown origin) at 600 nM; format: ADME
[22] = target: Voltage-gated inwardly rectifying potassium channel KCNH2 (Homo sapiens, UniProt Q12809); assay: Inhibition of human ERG channel up to 150 nM
[23] = Apparent permeability across apical to basolateral side in human Caco2 cells using [14C]mannitol at 10 to 100 uM after 30 mins by HPLC-UV analysis; format: ADME, cell-based; conditions: caco-2, 0.5 h
Salmonella typhimurium [24] = assay: Genotoxicity in Salmonella typhimurium at 5000 ug/plate by AMES test in presence of metabolic activation; format: toxicity, organism-based; conditions: salmonella enterica subsp. enterica serovar typhimurium
How it was run: (§3)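 Exploratory (non-GLP) Ames assay, tested at up to 5000 μg/plate with and without a metabolic activation system.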

[25] = Half life in human liver microsomes at 3 uM after 30 mins by HPLC-UV analysis; format: ADME
[26] = Oral bioavailability in male Sprague-Dawley rat at 0.25 mg/kg; format: ADME, organism-based; conditions: in vivo
CYP2C9 = CYP2C9 (Homo sapiens, UniProt P11712); assay: Inhibition of CYP2C9 (unknown origin) at 600 nM; format: ADME
Liver microsome = assay: Drug metabolism in human liver microsomes assessed as metabolites; format: ADME
[27] = Volume of distribution at steady state in male Sprague-Dawley rat at 0.25 mg/kg, iv; format: ADME, organism-based; parameters: dose 0.25 mg/kg, route intravenous; conditions: in vivo, read-out: Vdss
Cavia porcellus [28] = species: Cavia porcellus; assay: Antagonist activity at muscarinic M3 receptor in guinea pig isolated trachea assessed as smooth muscle relaxation
CYP3A4 = CYP3A4 (Homo sapiens, UniProt P08684); assay: Inhibition of CYP3A4 (unknown origin) at 600 nM; format: ADME
CYP2C19 = CYP2C19 (Homo sapiens, UniProt P33261); assay: Inhibition of CYP2C19 (unknown origin) at 600 nM; format: ADME
Rattus norvegicus = assay: Toxicity in rat assessed as respiratory irritation and systemic exposures up to 333 ug/kg dosed via inhalation during 7-day inhalation study; format: organism-based; conditions: in vivo, 0.333 mg/kg
Salmonella typhimurium [29] = assay: Genotoxicity in Salmonella typhimurium at 5000 ug/plate by AMES test in absence of metabolic activation; format: toxicity, organism-based; conditions: salmonella enterica subsp. enterica serovar typhimurium; how it was run: as §3

Beta-2 adrenergic receptor, sequence (P07550 whole entry): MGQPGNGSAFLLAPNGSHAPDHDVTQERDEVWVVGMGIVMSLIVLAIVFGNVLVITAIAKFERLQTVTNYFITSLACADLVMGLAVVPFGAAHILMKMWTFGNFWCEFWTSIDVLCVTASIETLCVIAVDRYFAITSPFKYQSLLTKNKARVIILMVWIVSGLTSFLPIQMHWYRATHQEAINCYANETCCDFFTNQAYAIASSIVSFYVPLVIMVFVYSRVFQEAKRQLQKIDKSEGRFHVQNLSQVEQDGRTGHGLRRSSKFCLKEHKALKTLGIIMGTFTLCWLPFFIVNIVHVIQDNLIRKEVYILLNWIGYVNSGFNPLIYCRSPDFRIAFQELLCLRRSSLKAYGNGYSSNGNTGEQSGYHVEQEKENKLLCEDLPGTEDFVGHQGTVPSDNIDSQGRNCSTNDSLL
CYP2C9, sequence (P11712 whole entry): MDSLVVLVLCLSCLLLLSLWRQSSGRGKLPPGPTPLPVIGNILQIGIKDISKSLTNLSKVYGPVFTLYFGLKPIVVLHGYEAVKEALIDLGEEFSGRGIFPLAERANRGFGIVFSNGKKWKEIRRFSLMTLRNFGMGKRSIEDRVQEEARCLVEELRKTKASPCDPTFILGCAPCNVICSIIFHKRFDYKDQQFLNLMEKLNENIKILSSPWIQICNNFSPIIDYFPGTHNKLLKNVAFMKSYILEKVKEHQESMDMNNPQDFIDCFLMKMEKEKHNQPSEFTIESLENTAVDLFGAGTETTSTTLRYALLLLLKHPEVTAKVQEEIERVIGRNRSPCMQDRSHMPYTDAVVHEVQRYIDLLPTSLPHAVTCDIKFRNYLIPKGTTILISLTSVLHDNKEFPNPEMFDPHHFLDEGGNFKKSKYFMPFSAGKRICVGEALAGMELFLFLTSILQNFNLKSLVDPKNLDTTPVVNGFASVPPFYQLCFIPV
CYP2D6, sequence (P10635 whole entry): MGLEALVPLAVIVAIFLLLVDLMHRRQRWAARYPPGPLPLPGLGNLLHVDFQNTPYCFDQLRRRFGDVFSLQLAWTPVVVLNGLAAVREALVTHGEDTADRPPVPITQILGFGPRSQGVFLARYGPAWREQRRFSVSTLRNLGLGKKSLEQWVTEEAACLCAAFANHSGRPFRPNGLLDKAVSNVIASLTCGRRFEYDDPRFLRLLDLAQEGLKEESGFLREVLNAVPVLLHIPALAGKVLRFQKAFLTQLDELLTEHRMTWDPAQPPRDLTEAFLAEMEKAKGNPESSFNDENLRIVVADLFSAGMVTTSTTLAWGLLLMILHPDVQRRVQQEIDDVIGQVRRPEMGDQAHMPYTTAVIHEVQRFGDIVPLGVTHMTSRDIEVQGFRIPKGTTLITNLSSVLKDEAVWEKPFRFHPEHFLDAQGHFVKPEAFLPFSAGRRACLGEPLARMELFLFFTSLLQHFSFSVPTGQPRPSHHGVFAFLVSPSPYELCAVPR
CYP3A4, sequence (P08684 whole entry): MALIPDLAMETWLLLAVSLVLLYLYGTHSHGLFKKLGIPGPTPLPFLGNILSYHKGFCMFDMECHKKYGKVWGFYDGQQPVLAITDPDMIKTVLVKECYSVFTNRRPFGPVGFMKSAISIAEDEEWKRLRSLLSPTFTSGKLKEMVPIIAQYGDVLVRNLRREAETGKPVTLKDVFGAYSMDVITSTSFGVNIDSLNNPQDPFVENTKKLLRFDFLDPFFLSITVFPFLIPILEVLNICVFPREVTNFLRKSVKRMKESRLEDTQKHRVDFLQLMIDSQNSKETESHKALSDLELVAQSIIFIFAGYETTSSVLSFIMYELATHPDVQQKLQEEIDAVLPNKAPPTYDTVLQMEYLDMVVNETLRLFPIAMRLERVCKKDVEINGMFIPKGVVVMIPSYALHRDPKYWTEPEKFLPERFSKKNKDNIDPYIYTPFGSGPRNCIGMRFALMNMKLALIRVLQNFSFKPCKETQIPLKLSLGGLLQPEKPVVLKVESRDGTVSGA
Voltage-gated inwardly rectifying potassium channel KCNH2, sequence (Q12809 whole entry): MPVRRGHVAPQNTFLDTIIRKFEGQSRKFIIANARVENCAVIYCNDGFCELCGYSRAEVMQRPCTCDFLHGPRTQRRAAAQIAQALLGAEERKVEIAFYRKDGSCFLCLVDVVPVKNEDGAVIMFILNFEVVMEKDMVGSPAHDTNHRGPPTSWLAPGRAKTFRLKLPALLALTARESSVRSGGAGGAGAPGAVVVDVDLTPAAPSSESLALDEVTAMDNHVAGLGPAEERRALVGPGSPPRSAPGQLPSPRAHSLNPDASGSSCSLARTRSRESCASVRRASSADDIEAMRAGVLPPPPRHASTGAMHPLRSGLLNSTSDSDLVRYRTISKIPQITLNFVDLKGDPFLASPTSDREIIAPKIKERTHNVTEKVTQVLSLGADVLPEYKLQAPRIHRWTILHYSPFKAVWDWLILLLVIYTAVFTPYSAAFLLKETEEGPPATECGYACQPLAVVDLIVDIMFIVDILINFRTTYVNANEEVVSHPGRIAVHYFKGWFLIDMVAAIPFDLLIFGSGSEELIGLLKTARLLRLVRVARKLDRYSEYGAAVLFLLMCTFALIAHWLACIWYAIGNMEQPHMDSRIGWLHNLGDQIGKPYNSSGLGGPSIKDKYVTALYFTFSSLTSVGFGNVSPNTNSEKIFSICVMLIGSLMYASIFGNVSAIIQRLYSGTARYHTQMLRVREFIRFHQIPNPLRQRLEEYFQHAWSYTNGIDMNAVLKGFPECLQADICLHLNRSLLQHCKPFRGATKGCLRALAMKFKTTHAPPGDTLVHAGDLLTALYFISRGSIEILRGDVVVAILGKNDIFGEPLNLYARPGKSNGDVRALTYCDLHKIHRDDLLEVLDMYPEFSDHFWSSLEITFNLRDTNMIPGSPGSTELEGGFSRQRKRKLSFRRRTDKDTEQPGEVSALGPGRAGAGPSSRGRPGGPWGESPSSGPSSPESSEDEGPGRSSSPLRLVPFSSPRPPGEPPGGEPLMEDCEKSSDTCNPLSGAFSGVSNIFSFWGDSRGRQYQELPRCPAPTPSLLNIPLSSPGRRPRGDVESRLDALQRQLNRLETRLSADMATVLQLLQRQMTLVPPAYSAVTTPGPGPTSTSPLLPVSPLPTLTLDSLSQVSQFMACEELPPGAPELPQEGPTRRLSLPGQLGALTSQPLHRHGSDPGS
CYP2C19, sequence (P33261 whole entry): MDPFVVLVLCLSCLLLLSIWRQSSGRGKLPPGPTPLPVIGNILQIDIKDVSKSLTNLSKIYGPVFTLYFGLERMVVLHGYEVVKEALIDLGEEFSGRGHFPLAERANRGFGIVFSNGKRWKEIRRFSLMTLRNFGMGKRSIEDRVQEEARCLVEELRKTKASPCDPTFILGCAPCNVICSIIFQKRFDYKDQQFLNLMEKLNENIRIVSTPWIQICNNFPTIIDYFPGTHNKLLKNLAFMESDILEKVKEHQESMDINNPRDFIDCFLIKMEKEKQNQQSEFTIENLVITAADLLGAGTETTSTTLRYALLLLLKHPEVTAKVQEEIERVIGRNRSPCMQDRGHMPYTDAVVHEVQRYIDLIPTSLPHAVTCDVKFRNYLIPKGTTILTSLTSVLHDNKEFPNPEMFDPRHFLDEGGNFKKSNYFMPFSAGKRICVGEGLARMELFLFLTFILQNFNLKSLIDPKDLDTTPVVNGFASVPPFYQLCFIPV

Row | Compound | pEC50 [1] | Activity (Cavia porcellus [2]) | pKi [3] | Activity (Cavia porcellus [4]) | Activity (Cavia porcellus [5]) | Activity (Cavia porcellus [6]) | inhibition (INH) (Cavia porcellus [7]) | Activity (Cavia porcellus [8]) | Activity (Cavia porcellus [9]) | also measured
1 | COc1cc(NC(=O)CCN2CCC(OC(=O)Nc3ccccc3-c3ccccc3)CC2)ccc1CNC[C@H](O)c1ccc(O)c2[nH]c(=O)ccc12 | 9.60 | 94% | 9.80 | 72% | 70% | 81% | -3% | – | – | –
2 | O=C(CCN1CCC(OC(=O)Nc2ccccc2-c2ccccc2)CC1)Nc1ccc(CNC[C@H](O)c2ccc(O)c3[nH]c(=O)ccc23)cc1 | 9.60 | – | 10.10 | -2% | 47% | 98% | 82% | – | – | –
3 | NC(=O)C(c1ccccc1)(c1ccccc1)[C@@H]1CCN(CCc2ccc3c(c2)CCO3)C1 [DARIFENACIN] | – | inactive | – | 43% | 74% | 72% | – | inactive | inactive | –
4 | C[N+]1(C)[C@@H]2C[C@@H](OC(=O)C(O)(c3cccs3)c3cccs3)C[C@H]1[C@@H]1O[C@@H]12 [TIOTROPIUM] | – | – | – | – | – | – | – | – | – | inhibition (INH) (Cavia porcellus [10]): 99%; Activity (Cavia porcellus [11]): inactive; Activity (Cavia porcellus [12]): inactive; Activity (Cavia porcellus [13]): inactive; Activity (Cavia porcellus [14]): 75%; Activity (Cavia porcellus [15]): inactive; Activity (Cavia porcellus [16]): 90%
5 | COc1cc(NC(=O)CCN2CCC(OC(=O)Nc3ccccc3-c3ccccc3)CC2)c(Cl)cc1CNC[C@H](O)c1ccc(O)c2[nH]c(=O)ccc12 [BATEFENTEROL] | – | 75% | 8.70 | 47% | 73% | 48% | 4% | 77% | 92% | inhibition at 0.6 µM (CYP1A2): 25%; pEC50 (Cavia porcellus [17]): 8.00; clearance [18]: 75.3 mL/min/kg; T1/2 [19]: 3 min; half-life [20]: 10.8 min; pEC50 (Cavia porcellus [21]): 7.60; inhibition at 0.6 µM (CYP2D6): < 20%; inhibition (INH) [22]: Not Active; Papp [23]: < 0.4 ×10⁻⁶ cm/s; Activity (Salmonella typhimurium [24]): Non-toxic; half-life at 3 µM [25]: 11.3 min; bioavailability [26]: < 0.45%; inhibition at 0.6 µM (CYP2C9): < 20%; Drug metabolism (Liver microsome): metabolite_notdetected; Vd [27]: 0.32 L/kg; pEC50 (Cavia porcellus [28]): 7.30; inhibition at 0.6 µM (CYP3A4): < 20%; inhibition at 0.6 µM (CYP2C19): < 20%; Activity (Rattus norvegicus): Non-toxic; Activity (Salmonella typhimurium [29]): Non-toxic
6 | O=C(CCN1CCC(OC(=O)Nc2ccccc2-c2ccccc2)CC1)Nc1cccc(CCNC[C@H](O)c2ccc(O)c3[nH]c(=O)ccc23)c1 | 10.00 | 77% | 9.00 | 46% | 80% | 51% | 23% | 72% | 93% | –
